{"data": "Assay results pooled from the literature", "target": "Delta-type opioid receptor (OPRD1, Homo sapiens, UniProt P41143)", "note": "Compare with care: the assays were run in different laboratories."}
{"SMILES": "CC[C@@H]1CN2CC[C@@]3(O)C(=Nc4cccc(-c5ccoc5)c43)[C@@H]2C[C@@H]1/C(=C\\OC)C(=O)OC", "effect on": "β-arrestin recruitment", "action": "agonist", "quantity": "Emax", "result": "> 100%"}
{"SMILES": "Nc1ncc(-c2nc(N3CCOCC3)nc(N3CCOCC3)n2)c(C(F)F)n1", "effect on": "cell-free assay", "technique": "radioligand", "concentration": "10 µM", "quantity": "remaining signal", "result": "103%"}
{"SMILES": "CC(C)N1CCC[C@H]1CNC(=O)c1cn(C2CCCC2)c(=O)c2c1c1ccccc1n2C", "effect on": "ligand displacement", "technique": "radioligand", "concentration": "10 µM", "quantity": "inhibition", "result": "6%"}
{"SMILES": "CC1(C)SSC(C)(C)[C@@H](NC(=O)[C@@H](N)Cc2ccc(O)cc2)C(=O)NCC(=O)N[C@@H](Cc2ccccc2)C(=O)N2CCN(CC2)C(=O)[C@H](Cc2ccccc2)NC(=O)CNC(=O)[C@@H]1NC(=O)[C@@H](N)Cc1ccc(O)cc1", "effect on": "cAMP", "action": "agonist", "technique": "luciferase", "cell line": "HEK293", "quantity": "Emax", "result": "206%"}
{"SMILES": "c1ccc(C(NCCNC(c2ccccc2)c2ccccc2)c2ccccc2)cc1", "effect on": "ligand displacement", "concentration": "10 µM", "quantity": "inhibition", "result": "81%"}
{"SMILES": "Clc1ccc2c(C3CCN(CCc4c[nH]c5ccccc45)CC3)c[nH]c2c1", "effect on": "ligand displacement", "technique": "radioligand", "concentration": "10 µM", "quantity": "inhibition", "result": "35%"}
{"SMILES": "CC[C@@H]1CN2CC[C@@]3(O)C(=Nc4cccc(-c5ccccc5)c43)[C@@H]2C[C@@H]1/C(=C\\OC)C(=O)OC", "effect on": "β-arrestin recruitment", "action": "agonist", "quantity": "Emax", "result": "> 100%"}
{"SMILES": "COCc1c(-c2cc3cc(C)cc(OC)c3s2)c2c(N)ncnn2c1CN1CCNC(=O)C1", "effect on": "ligand displacement", "technique": "radioligand", "concentration": "10 µM", "quantity": "inhibition", "result": "16%"}
{"SMILES": "Cc1cc(Nc2nccc(C)n2)cc(-c2cnc([C@@]3(O)CC[C@H](C(=O)O)C(C)(C)C3)s2)c1", "effect on": "ligand displacement", "concentration": "10 µM", "quantity": "inhibition", "result": "12.8%"}
{"SMILES": "CCN(CC)CCCC[C@H](NC(=O)[C@H](CC(C)C)NC(=O)[C@H](C)NC(=O)[C@H](Cc1ccccc1)NC(=O)c1ccc(C(C)(C)C)cc1)C(=O)N[C@@H](CO)C(=O)OC", "effect on": "ligand displacement", "technique": "radioligand", "concentration": "10 µM", "quantity": "remaining binding", "result": "71.4%"}
{"SMILES": "O=C(c1ccc(F)cc1)N1CC(COc2ccc(Br)cc2)(C(=O)O)C1", "effect on": "cell-free assay", "concentration": "10 µM", "quantity": "inhibition", "result": "-5.22%"}
{"SMILES": "C[C@H](C(=O)N[C@H]1COc2ccccc2[C@@H]1S(C)(=O)=O)c1ccc(F)cc1", "effect on": "ligand displacement", "concentration": "10 µM", "quantity": "inhibition", "result": "1%"}
